According to ChEMBL document CHEMBL1151913, “Preparation of novel (Z)-4-ylidenebenzo[b]furo[3,2-d][1,3]oxazines and their biological activity” (2009):
Calls of active or inactive are those of the source. No cut-off for these calls is given here.

Assays:
MCF7 = experiment: Growth inhibition of human MCF7 cells after 72 hrs by Alamar Blue assay; assay type: functional; conditions: MCF7, 72 h
Method in brief: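 MCF-7 grown in E-MEM with 10% FCS and antibiotic-antimycotic; 1 × 10^4 cells/well seeded, 24 h at 37 °C, 5% CO2; medium replaced with drug-containing medium (final DMSO ≤0.25%) in triplicate wells, 72 h continuous exposure; alamarBlue added for further 3 h.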

MIA PaCa-2 = experiment: Growth inhibition of human MIAPaCa2 cells after 72 hrs by Alamar Blue assay; assay type: functional; conditions: MIA PaCa-2, 72 h
Method in brief: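 MIA PaCa-2 grown in D-MEM with 10% FCS and antibiotic-antimycotic; 1 × 10^4 cells/well seeded, 24 h at 37 °C, 5% CO2; medium replaced with drug-containing medium (final DMSO ≤0.25%) in triplicate wells, 72 h continuous exposure; alamarBlue added for further 3 h.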

Osteoblast = experiment: Anti-osteoclastic bone resorption activity in ddY mouse calvarial osteoblasts assessed as inhibition of PGE2-stimulated resorption pit formation relative to 17-beta-estradiol; assay type: functional, cell-based
Method in brief: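 Osteoclasts generated by 7-day coculture of preconfluent calvarial osteoblasts (1–2 day old ddY mice) with fresh bone marrow cells (5 week-old male ddY mice) on collagen-coated dish in α-MEM (pH 7.0), 10% FCS, 10 nM calcitriol, 1.0 μM PGE2; collagenase-released cells plated on dentin slices with 10 nM E2 or compounds, 2 days; pits counted after toluidine blue staining.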

| SMILES | GI50 (MCF7) | GI50 (MIA PaCa-2) | Activity (Osteoblast) |
| --- | --- | --- | --- |
| O=c1[nH]cc(F)c(=O)[nH]1 [FLUOROURACIL] | > 10 µM | > 10 µM |  |
| COc1ccc(CCNC(=O)/C=C/C=C2\OC(/C=C/c3ccccc3)=Nc3c2oc2ccc(Br)cc32)cc1OC |  |  | inactive |
| CCN(CC)C(=O)/C=C/C=C1\OC(/C=C/c2ccccc2)=Nc2c1oc1ccc(Br)cc21 |  |  | inactive |
| CCOC(=O)/C=C/C=C1\OC(/C=C/c2ccccc2)=Nc2c1oc1ccc(Br)cc21 |  |  | Active |
| O=C/C=C1\OC(/C=C/c2ccccc2)=Nc2c1oc1ccc(Br)cc21 |  |  | inactive |
| CCOC(=O)/C=C/C=C1\OC(/C=C(\Cl)c2ccc(Cl)cc2)=Nc2c1oc1ccc(Br)cc21 | > 10 µM | > 10 µM |  |
| CCOP(=O)(OCC)/C(=C/C=C1\OC(/C=C/c2ccccc2)=Nc2c1oc1ccc(Br)cc21)c1ccc(Cl)cc1 |  |  | Active |
| COc1cccc2c3c(oc12)/C(=C/C=C/C(=O)N1CCOCC1)OC(/C=C/c1ccccc1)=N3 | > 10 µM | 5.34 µM |  |
| COc1cccc2c3c(oc12)/C(=C/C=O)OC(/C=C/C=C(/Cl)c1ccc(F)cc1)=N3 | 7.14 µM | > 10 µM |  |
| O=C(/C=C/C=C1\OC(/C=C/c2ccccc2)=Nc2c1oc1ccc(Br)cc21)N1CCOCC1 |  |  | inactive |
| C/C=C/C1=Nc2c(oc3ccc(Br)cc23)/C(=C/C=O)O1 |  |  | inactive |
